From ChEMBL document CHEMBL4261486, “2-Arylaminobenzothiazole-arylpropenone conjugates as tubulin polymerization inhibitors” (Medchemcomm, 2017)
The source made the active and inactive calls. The calls are words filed in the database; no cut-off is given here.

How the values were obtained:
HeLa [1] = experiment: Induction of mitochondrial membrane potential loss in human HeLa cells assessed as collapse of the mitochondrial membrane potential at 1 uM after 24 hrs by Rh-123 staining based spectrofluorimetric method relative to control; assay type: functional
Summary of the method: (§1)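 HeLa cells, seeded at 5 × 10^5 cells per mL overnight, were exposed to 1 μM for 24 h. Cells were trypsinized and incubated in PBS with Rhodamine-123 (10 μg/mL) for 30 min at room temperature, then washed. Fluorescence was read on a spectrofluorometer relative to control. Data are mean ± SD of three independent experiments.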

[2] = Inhibition of bovine brain tubulin polymerization pretreated followed by GTP addition measured at 1 min interval for 1 hr by fluorescence reporter based assay; parameters: species or system Bos taurus
Summary of the method: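 Bovine brain tubulin (2 mg/mL) was pre-incubated with compound at 1, 2, 3, 4 and 5 μM. The buffer was PEM (80 mM PIPES, 0.5 mM EGTA, 2 mM MgCl2, pH 6.9) with 10 μM fluorescent reporter and 1 mM GTP at 37 °C. Fluorescence (ex 360 / em 420 nm) was read every min for 1 h. IC50 was derived from these concentrations.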

Tubulin (Homo sapiens) [3] = molecular target: T1, Tubulin (Homo sapiens) (UniProt P68371+Q9H4B7+P0DPH7+P68366+Q13509+Q71U36+P04350+Q3ZCM7+P07437+P68363+Q9BQE3+Q6PEY2+Q13885+Q9BVA1+Q9BUF5); experiment: Inhibition of tubulin polymerization in human HeLa cells assessed as appearance of irregular microtubule at 3 uM after 24 hrs by DAPI staining based confocal microscopic analysis; assay type: cell-based
Summary of the method: (§2)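 HeLa cells on coverslips were exposed to 3 μM for 24 h and fixed in 3.5% formaldehyde in PBS. They were permeabilized with Triton X-100/Tween-20 and blocked in 2% BSA. Primary antitubulin antibody (1:200) was applied for 4 h, then FITC anti-mouse secondary (1:500) for 1 h. Nuclei were counterstained with DAPI and imaged by confocal microscopy at 60×, with a DMSO control.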

HeLa [4] = experiment: Induction of apoptosis in human HeLa cells assessed as appearance of condensed nuclei at 1 uM after 24 hrs by Hoechst […] staining based fluorescence microscopic analysis; assay type: functional, cell-based
Summary of the method: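 HeLa cells, 5 × 10^4 per well, were allowed 24 h to adhere. They were then exposed to 1 μM for 24 h at 37 °C and fixed in 4% paraformaldehyde for 10 min at 4 °C. Staining was with Hoechst […] at 5 μg/mL for 30 min at room temperature. Nuclear morphology was scored by fluorescence microscopy (ex 350, em 460 nm).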

HeLa [5] = experiment: Induction of cyclin-B1 mRNA expression in human HeLa cells by qRT-PCR analysis; assay type: functional, cell-based
Tubulin (Homo sapiens) [6] = molecular target: T1, Tubulin (Homo sapiens); experiment: Inhibition of tubulin polymerization in human HeLa cells assessed as increase of tubulin in soluble fraction at 3 uM after 24 hrs by Western blot analysis; assay type: cell-based
Summary of the method: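 HeLa cells, 1 × 10^5 per well, were treated for 24 h (3 μM for test conjugates). The soluble fraction was extracted with warm PIPES/Triton lysis buffer for 3 min at 30 °C, and the remaining polymerized fraction was taken in Laemmli buffer. Equal volumes were run by SDS-10% PAGE and immunoblotted for α-tubulin (1:2000) with HRP secondary and ECL detection.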

HeLa [7] = experiment: Upregulation of cyclin-B1 expression in human HeLa cells at 3 uM after 24 hrs by Western blot analysis; assay type: functional, cell-based
Summary of the method: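 HeLa cells were treated with 3 μM for 24 h, with a DMSO vehicle control. Cyclin B1 protein was detected by immunoblot with tubulin as loading control.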

Tubulin (Homo sapiens) [8] = molecular target: T1, Tubulin (Homo sapiens); experiment: Inhibition of tubulin polymerization in human HeLa cells assessed as disruption of microtubule organization at 3 uM after 24 hrs by DAPI staining based confocal microscopic analysis; assay type: cell-based; summary of the method: as §2
Tubulin (Homo sapiens) [9] = molecular target: T1, Tubulin (Homo sapiens); experiment: Inhibition of tubulin polymerization in human HeLa cells assessed as appearance of rounded microtubule at 3 uM after 24 hrs by DAPI staining based confocal microscopic analysis; assay type: cell-based; summary of the method: as §2
HeLa [10] = experiment: Induction of reactive oxygen species generation in human HeLa cells at 1 uM after 24 hrs by carboxy-DCFH-DA staining based fluorescence microscopic analysis; assay type: functional, cell-based
Summary of the method: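 Cells were treated with 1 μM for 24 h, then loaded with carboxy-DCFH-DA (10 μM) for 30 min at room temperature in the dark. They were resuspended in PBS at 5 × 10^4 cells per mL. DCF fluorescence was read by spectrofluorometer (ex 488 / em 525 nm per methods; 485/535 nm per legend), and images were taken by fluorescence microscopy.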

MIA PaCa-2 = experiment: Antiproliferative activity against human MIAPaCa2 cells after 48 hrs by sulforhodamine B assay; assay type: functional, cell-based; details: MIA PaCa-2, 48 h
Summary of the method: (§3)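 Cells grown in DMEM with 10% FBS at 37 °C under 5% CO2. Plated cells were allowed 24 h before drug, then exposed continuously for 48 h at 0.01, 0.1, 1, 10 and 100 μM. Monolayers were fixed with cold 10% TCA for 1 h at 4 °C and stained with 0.057% SRB in 1% acetic acid for 30 min. Bound dye was read at 510 nm. IC50 is the 50% growth-inhibitory concentration, using time-zero and control readings.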

HeLa [11] = experiment: Cell cycle arrest in human HeLa cells assessed as accumulation at G2/M phase at 3 uM after 24 hrs by propidium iodide staining based flow cytometry (reference value: 33.4%); assay type: functional
A549 = experiment: Antiproliferative activity against human A549 cells after 48 hrs by sulforhodamine B assay; assay type: functional, cell-based; details: A549, 48 h; summary of the method: as §3
HeLa [12] = experiment: Antiproliferative activity against human HeLa cells after 48 hrs by sulforhodamine B assay; assay type: functional, cell-based; summary of the method: as §3
MDA-MB-231 = experiment: Antiproliferative activity against human MDA-MB-231 cells after 48 hrs by sulforhodamine B assay; assay type: functional, cell-based; details: MDA-MB-231, 48 h; summary of the method: as §3
HeLa [13] = experiment: Induction of mitochondrial membrane potential loss in human HeLa cells at 1 uM after 24 hrs by Rh-123 staining based spectrofluorimetric method relative to control; assay type: functional; summary of the method: as §1

Structure (SMILES)	Activity (HeLa [1]) [%]	IC50 [2] [nM]	inhibition (Tubulin (Homo sapiens) [3])	Activity (HeLa [4])	Activity (HeLa [5])	inhibition (Tubulin (Homo sapiens) [6])	Activity (HeLa [7])	inhibition (Tubulin (Homo sapiens) [8])	inhibition (Tubulin (Homo sapiens) [9])	Activity (HeLa [10])	IC50 (MIA PaCa-2) [nM]	Activity (HeLa [11]) [%]	IC50 (A549) [nM]	IC50 (HeLa [12]) [nM]	IC50 (MDA-MB-231) [nM]	Activity (HeLa [13]) [%]
COc1ccc2nc(-c3ccc(N/C=C\C(=O)c4ccc(OC)c(F)c4)cc3)sc2c1	40	2200	Active	Active	Active	Active	Active	Active	Active	Active	1300	88.7	900	500	1100	
COc1ccc2nc(-c3ccc(N/C=C\C(=O)c4ccc(OC)c(F)c4)c(C)c3)sc2c1		2900	Active	Active	Active	Active	Active	Active	Active	Active	2300	86.1	1400	600	2000	30
